Measured values reported in ChEMBL document CHEMBL1255195, “Synthesis and biological activity of pyrido[3',2':4,5]thieno[3,2-d]pyrimidines as phosphodiesterase type 4 inhibitors” (J Med Chem, 2010).

Columns and labels:
[1] = biological target: 3',5'-cyclic-AMP phosphodiesterase 4B (Homo sapiens, UniProt Q07343); assay: Inhibition of PDE4B1 expressed in yeast
Summary of the method: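 Human recombinant PDE4A4, PDE4B1 or PDE4D3 made in galactose-induced […]; dialysed extracts (~4 μg protein) used. Hydrolysis of 15 nM [3H]-cAMP in 50 mM Tris pH 7.5, 8.3 mM MgCl2, 1.7 mM EGTA, final DMSO 5%, 60 min at room temperature. Reaction stopped with SPA beads, then scintillation counted. Compounds tested 10 μM to 10 pM in duplicate; IC50 calculated.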

[2] = biological target: 3',5'-cyclic-AMP phosphodiesterase 4A (Homo sapiens, UniProt P27815); assay: Inhibition of PDE4A4 expressed in yeast
[3] = biological target: 3',5'-cyclic-AMP phosphodiesterase 4D (Homo sapiens, UniProt Q08499); assay: Inhibition of PDE4D3 expressed in yeast
[4] = test system: Blood; assay: Antiinflammatory activity against LPS-induced TNFalpha production in human whole blood by ELISA; type: functional, tissue-based
Summary of the method: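 Human whole blood preincubated at 37 °C for 10 min with LPS at final 1 μg/mL; inhibitors in 100% DMSO added at increasing concentrations, blood (LPS-free for controls) incubated 24 h at 37 °C under agitation. Reaction stopped on ice with PBS and centrifugation; serum TNFα measured by sandwich ELISA, TMB substrate, 450 nm. Experiments run 2-3 times, duplicates averaged, given as pg/mL.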

[5] = Apparent permeability from apical to basolateral side of human Caco-2 cells; type: ADME, cell-based
Summary of the method: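 Caco-2 cells seeded at 500 000 cells/well on collagen-coated PET membranes (1 μm pores), differentiated and used six days post-seeding. Compound applied in HBSS with 10 mM Hepes and 25 mM glucose, pH 7.4, at most 1% DMSO, on the apical side. Samples taken after 3 h and analysed by HPLC-UV. [3H]mannitol 115 nM served as integrity control.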

Chain of 3',5'-cyclic-AMP phosphodiesterase 4A (P27815 whole entry): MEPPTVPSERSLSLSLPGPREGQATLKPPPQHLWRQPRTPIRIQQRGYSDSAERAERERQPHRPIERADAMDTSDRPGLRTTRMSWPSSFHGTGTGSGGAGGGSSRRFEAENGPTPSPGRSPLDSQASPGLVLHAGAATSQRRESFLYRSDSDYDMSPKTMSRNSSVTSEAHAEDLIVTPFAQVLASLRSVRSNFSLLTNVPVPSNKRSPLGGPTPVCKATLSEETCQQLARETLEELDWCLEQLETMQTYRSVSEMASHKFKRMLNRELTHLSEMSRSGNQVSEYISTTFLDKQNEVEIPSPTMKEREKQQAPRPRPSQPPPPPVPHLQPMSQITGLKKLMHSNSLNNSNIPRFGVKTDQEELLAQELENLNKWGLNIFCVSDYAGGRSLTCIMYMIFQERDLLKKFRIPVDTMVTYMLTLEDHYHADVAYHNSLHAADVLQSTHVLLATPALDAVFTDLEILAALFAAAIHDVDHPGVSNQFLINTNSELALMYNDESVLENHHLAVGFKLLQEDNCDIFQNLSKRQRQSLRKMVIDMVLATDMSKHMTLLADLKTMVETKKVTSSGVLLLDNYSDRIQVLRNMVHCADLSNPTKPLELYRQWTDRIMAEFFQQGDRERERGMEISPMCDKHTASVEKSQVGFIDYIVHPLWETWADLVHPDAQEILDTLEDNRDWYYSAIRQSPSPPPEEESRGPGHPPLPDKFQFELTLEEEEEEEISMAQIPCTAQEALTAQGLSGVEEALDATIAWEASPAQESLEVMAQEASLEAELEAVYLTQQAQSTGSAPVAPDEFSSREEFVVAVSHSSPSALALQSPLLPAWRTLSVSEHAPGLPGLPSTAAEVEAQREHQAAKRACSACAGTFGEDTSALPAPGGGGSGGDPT
Chain of 3',5'-cyclic-AMP phosphodiesterase 4D (Q08499 whole entry): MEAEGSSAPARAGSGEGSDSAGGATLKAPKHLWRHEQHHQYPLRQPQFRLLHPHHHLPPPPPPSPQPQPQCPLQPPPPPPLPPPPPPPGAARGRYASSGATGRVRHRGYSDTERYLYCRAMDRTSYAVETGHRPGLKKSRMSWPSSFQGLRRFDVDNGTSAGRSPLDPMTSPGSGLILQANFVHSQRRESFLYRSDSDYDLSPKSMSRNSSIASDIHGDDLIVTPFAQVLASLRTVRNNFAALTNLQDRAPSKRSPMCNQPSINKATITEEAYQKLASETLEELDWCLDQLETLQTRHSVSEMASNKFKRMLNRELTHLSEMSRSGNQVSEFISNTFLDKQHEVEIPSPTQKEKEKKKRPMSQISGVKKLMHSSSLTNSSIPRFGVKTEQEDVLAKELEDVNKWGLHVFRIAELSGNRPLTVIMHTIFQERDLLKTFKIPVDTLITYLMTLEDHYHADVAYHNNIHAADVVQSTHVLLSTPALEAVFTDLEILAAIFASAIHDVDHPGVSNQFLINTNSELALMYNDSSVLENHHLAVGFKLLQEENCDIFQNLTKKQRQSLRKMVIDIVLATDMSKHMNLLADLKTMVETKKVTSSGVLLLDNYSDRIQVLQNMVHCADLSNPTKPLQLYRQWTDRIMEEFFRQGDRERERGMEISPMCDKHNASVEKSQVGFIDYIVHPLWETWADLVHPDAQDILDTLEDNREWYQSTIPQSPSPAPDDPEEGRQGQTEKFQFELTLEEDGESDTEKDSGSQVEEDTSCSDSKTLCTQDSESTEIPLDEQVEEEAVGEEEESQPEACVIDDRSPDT
Chain of 3',5'-cyclic-AMP phosphodiesterase 4B (Q07343 whole entry): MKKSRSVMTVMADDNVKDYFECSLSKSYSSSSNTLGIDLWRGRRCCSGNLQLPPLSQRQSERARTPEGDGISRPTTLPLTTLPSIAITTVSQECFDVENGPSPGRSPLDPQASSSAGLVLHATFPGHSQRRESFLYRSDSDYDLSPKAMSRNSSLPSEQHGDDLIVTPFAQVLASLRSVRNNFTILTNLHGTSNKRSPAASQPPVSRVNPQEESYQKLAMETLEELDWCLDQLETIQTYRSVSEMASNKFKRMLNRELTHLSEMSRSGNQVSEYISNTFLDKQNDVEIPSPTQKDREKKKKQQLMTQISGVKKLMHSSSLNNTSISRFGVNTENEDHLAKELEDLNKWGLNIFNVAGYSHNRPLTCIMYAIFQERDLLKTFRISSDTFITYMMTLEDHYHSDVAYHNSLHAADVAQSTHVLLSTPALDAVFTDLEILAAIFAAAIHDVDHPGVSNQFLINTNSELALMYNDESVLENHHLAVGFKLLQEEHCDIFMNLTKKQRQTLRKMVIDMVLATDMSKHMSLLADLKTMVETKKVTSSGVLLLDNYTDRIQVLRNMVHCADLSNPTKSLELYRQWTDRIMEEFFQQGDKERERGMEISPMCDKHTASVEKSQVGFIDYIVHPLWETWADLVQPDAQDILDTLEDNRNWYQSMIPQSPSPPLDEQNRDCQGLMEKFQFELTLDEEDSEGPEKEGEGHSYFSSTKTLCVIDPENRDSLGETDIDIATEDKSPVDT

| SMILES | IC50 [1] | IC50 [2] | IC50 [3] | IC50 [4] | Papp A→B [5] |
| --- | --- | --- | --- | --- | --- |
| CC1(C)CCc2c(N3CCOCC3)nc3sc4c(N(CCO)CCN5CCOCC5)ncnc4c3c2C1 | 2.8 nM | 6.4 nM | 1.8 nM | 327 nM | – |
| CC1(C)Cc2c(c(N3CCOCC3)nc3sc4c(NCCN5CCCCC5)ncnc4c23)CO1 | 284 nM | – | – | – | – |
| CC1(C)Cc2c(c(N3CCOCC3)nc3sc4c(N(CCO)CCN5CCOCC5)ncnc4c23)CO1 | 13 nM | 23 nM | 39 nM | 537 nM | – |
| CC1(C)Cc2c(c(N3CCOCC3)nc3sc4c(NCCN5CCOCC5)ncnc4c23)CO1 | 26 nM | 63 nM | 604 nM | 235 nM | – |
| CC1(C)CCc2c(N3CCOCC3)nc3sc4c(NCCN5CCOCC5)ncnc4c3c2C1 | 2.9 nM | 74 nM | 4.6 nM | 1370 nM | – |
| c1nc(NCCN2CCOCC2)c2sc3nc(N4CCOCC4)c4c(c3c2n1)CCOC4 | 1770 nM | – | – | – | – |
| CN1Cc2c(N3CCOCC3)nc3sc4c(NCCN5CCOCC5)ncnc4c3c2CC1(C)C | 3700 nM | – | – | 3270 nM | – |
| CCC1(C)Cc2c(c(N3CCOCC3)nc3sc4c(NCCN5CCOCC5)ncnc4c23)CO1 (stereo not given) | 90 nM | – | – | 2040 nM | – |
| CC1(C)Cc2c(N3CCOCC3)nc3sc4c(NCCN5CCOCC5)ncnc4c3c2C1 | 333 nM | – | – | – | – |
| CC1(C)CCc2c(N3CCOCC3)nc3sc4c(NCCN5CCOCC5)ncnc4c3c21 | 274 nM | – | – | – | – |
| CN1CCN(c2nc3sc4c(NCCN5CCOCC5)ncnc4c3c3c2COC(C)(C)C3)CC1 | 1200 nM | – | – | – | – |
| CN1CCN(c2nc3sc4c(NCCN5CCOCC5)ncnc4c3c3c2CCC(C)(C)C3)CC1 | 95 nM | – | – | – | – |
| CNc1nc2sc3c(NCCN4CCOCC4)ncnc3c2c2c1COC(C)(C)C2 | 51 nM | – | – | – | – |
| CC(C)Cc1nc2sc3c(NCCN4CCOCC4)ncnc3c2c2c1CCC(C)(C)C2 | 7.2 nM | 6.7 nM | 39 nM | 1280 nM | 0.4 ×10⁻⁶ cm/s |

Now from value to compound:

| IC50 [1] | IC50 [2] | IC50 [3] | IC50 [4] | Papp A→B [5] | SMILES |
| --- | --- | --- | --- | --- | --- |
| 4.5 nM | 5 nM | 19 nM | 401 nM | – | CC1(C)Cc2c(c(N3CCOCC3)nc3sc4c(N(CCN5CCOCC5)Cc5cccnc5)ncnc4c23)CO1 |
| 3.8 nM | 5.4 nM | 7.9 nM | 1090 nM | – | CC1(C)CCc2c(-c3ccco3)nc3sc4c(NCCN5CCOCC5)ncnc4c3c2C1 |
| 2.9 nM | 9 nM | 3.1 nM | 1240 nM | – | CC1(C)CCc2c(-c3ccoc3)nc3sc4c(NCCN5CCOCC5)ncnc4c3c2C1 |
| 167 nM | – | – | – | – | CC1(C)Cc2c(c(N3CCOCC3)nc3sc4c(NCCCN5CCCC5=O)ncnc4c23)CO1 |
| 21 nM | 18 nM | 61 nM | 2150 nM | – | CC1(C)CCc2c(N3CCOCC3)nc3sc4c(NCCCN5CCCC5=O)ncnc4c3c2C1 |
| 5.7 nM | 48 nM | 52 nM | 639 nM | – | CC1(C)Cc2c(c(N3CCOCC3)nc3sc4c(NCc5cccnc5)ncnc4c23)CO1 |
| 3.6 nM | 4.5 nM | 32 nM | 381 nM | – | CC1(C)CCc2c(N3CCOCC3)nc3sc4c(NCc5cccnc5)ncnc4c3c2C1 |
| 22 nM | 97 nM | 128 nM | 1020 nM | – | CC1(C)Cc2c(c(N3CCOCC3)nc3sc4c(NCc5ccncc5)ncnc4c23)CO1 |
| 11 nM | 19 nM | 13 nM | 2040 nM | – | CC1(C)CCc2c(N3CCOCC3)nc3sc4c(NCc5ccncc5)ncnc4c3c2C1 |
| 40 nM | 67 nM | 119 nM | 1190 nM | – | COc1ccccc1CNc1ncnc2c1sc1nc(N3CCOCC3)c3c(c12)CC(C)(C)OC3 |
| 213 nM | – | – | – | – | COc1ccccc1CNc1ncnc2c1sc1nc(N3CCOCC3)c3c(c12)CC(C)(C)CC3 |
| 8.05 nM | 43 nM | 11 nM | 655 nM | – | CC1(C)CCc2c(N3CCCC3)nc3sc4c(NCCN5CCOCC5)ncnc4c3c2C1 |
| 865 nM | – | – | – | – | CN(Cc1ccccc1)c1nc2sc3c(NCCN4CCOCC4)ncnc3c2c2c1CCC(C)(C)C2 |
| 9.9 nM | 18 nM | 4.2 nM | 233 nM | 13.7 ×10⁻⁶ cm/s | CNc1nc2sc3c(NCCN4CCOCC4)ncnc3c2c2c1CCC(C)(C)C2 |
| 45 nM | 20 nM | 25 nM | 261 nM | 21.9 ×10⁻⁶ cm/s | CN(C)c1nc2sc3c(NCCN4CCOCC4)ncnc3c2c2c1COC(C)(C)C2 |
| 37 nM | 97 nM | 34 nM | 912 nM | – | Cc1nc2sc3c(NCCN4CCOCC4)ncnc3c2c2c1CCC(C)(C)C2 |
| – | – | – | 1480 nM | – | COc1ccc(C2CNC(=O)C2)cc1OC1CCCC1 (stereo not given) [ROLIPRAM] |
